# Laboratory results published in ChEMBL document CHEMBL4049419, “Structure-Based Discovery of New Antagonist and Biased Agonist Chemotypes for the Kappa Opioid Receptor” (J Med Chem, 2017).
# pIC50, pKi: −log10 of the molar value. Activity calls are given as the source filed them. The rule behind the calls is not given here.
# Experiments:
# [1] = molecular target: T1, Kappa-type opioid receptor (Homo sapiens, UniProt P41145); assay: Displacement of 3H-U69593 from human KOR expressed in HEK293 cells at 50 uM after 90 mins by micro beta scintillation counting analysis; format: cell-based
# How it was run: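 Primary screen of 3H-U69593 binding at cloned human KOR in HEK293 cells, using a single compound concentration of 50 µM tested in quadruplicate. Percent inhibition of radioligand binding is reported.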
# [2] = molecular target: T1, Kappa-type opioid receptor; assay: Displacement of 3H-U69593 from human KOR expressed in HEK293 cells after 90 mins by micro beta scintillation counting analysis; format: cell-based; conditions: for pKi: read-out: Ki; for Ki: read-out: pKi (converted)
# How it was run: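 Competition binding with 3H-U69593 at cloned human KOR expressed in HEK293 cells. Ki was derived from the curves; normalized data from three independent assays were pooled, mean ± SEM.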
# [3] = tested on: Kappa-type opioid receptor (Homo sapiens), P41145 [M142A]; assay: Displacement of 3H-U69593 from KOR M142A mutant (unknown origin)
# How it was run: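 Single-point KOR mutants were retested alongside wild-type receptor in ³H-U69593 competition binding. 12-point concentration-response from 100 µM to 10 nM, run in triplicate; Ki derived.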
# [4] = molecular target: T1, Kappa-type opioid receptor; assay: Agonist activity at human KOR expressed in HEK293T cells coexpressing Gi assessed as Gi-mediated inhibition of cAMP production at 10 uM incubated for 15 mins followed by Gs activator isoproterenol addition measured after 15 mins by luciferase reporter gene assay relative to Sal-A; format: functional, cell-based; conditions: HEK-293T
# How it was run: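 HEK293T cells co-transfected with human KOR and a split-luciferase GloSensor cAMP biosensor, plated overnight at 15,000 cells/well in DMEM + 1% dialyzed FBS. Loaded 1 h with 20 mM HEPES/1× HBSS pH 7.4 containing 4 mM luciferin. Drug added for 15 min, then isoproterenol (200 nM final, Gs activation via endogenous β2 receptors); luminescence read 15 min later.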
# [5] = species: Homo sapiens; assay: Ratio of Ki for KOR H291A mutant (unknown origin) to Ki for human KOR expressed in HEK293 cells; format: cell-based
# [6] = species: Homo sapiens; assay: Ratio of Ki for KOR I294A mutant (unknown origin) to Ki for human KOR expressed in HEK293 cells; format: cell-based
# [7] = species: Homo sapiens; assay: Ratio of Ki for KOR M142A mutant (unknown origin) to Ki for human KOR expressed in HEK293 cells; format: cell-based
# [8] = molecular target: T1, Kappa-type opioid receptor; assay: Antagonist activity at KOR (unknown origin) expressed in HTLA cells assessed as inhibition of Sal A-induced beta-arrestin recruitment preincubated for overnight followed by Sal-A addition at 30 mins post compound treatment measured after 20 mins by Bright-Glo luminescence assay; format: cell-based
# How it was run: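 HTLA cells transfected overnight, plated at 15,000 cells/well in DMEM with 1% dialyzed FBS on poly-L-Lys, rested ≥6 h. Test compounds added, then Sal A 30 nM 30 min later; overnight incubation. BrightGlo reagent 20 min at room temperature in the dark; luminescence read. Normalized data, mean ± SEM from at least 4 measurements.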
# [9] = molecular target: T1, Kappa-type opioid receptor; assay: Antagonist activity at human KOR expressed in HEK293T cells coexpressing Gi assessed as Gi-mediated inhibition of cAMP production incubated for 15 mins followed by Gs activator isoproterenol addition measured after 15 mins by luciferase reporter gene assay; format: functional, cell-based; conditions: HEK-293T
# How it was run: (§1)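 HEK293T cells co-transfected with human KOR and GloSensor split-luciferase cAMP biosensor, plated 15,000 cells/well overnight. Loaded 1 h with 4 mM luciferin in 20 mM HEPES/HBSS pH 7.4. Compounds preincubated 15 min, Sal A 20 nM added for 15 min, then isoproterenol (200 nM final) to drive Gs; luminescence read 15 min later. Sal A shifts analysed by Schild analysis to give KB.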
# [10] = molecular target: T1, Kappa-type opioid receptor; assay: Antagonist activity at human KOR expressed in HEK293T cells coexpressing Gi assessed as inhibition of Sal A-induced Gi-mediated reduction of cAMP production incubated for 15 mins followed by Sal A addition for 15 mins and susequent addition of Gs activator isoproterenol measured after 15 mins by luciferase reporter gene assay; format: functional, cell-based; how it was run: as §1
# Chain of Kappa-type opioid receptor (Homo sapiens), P41145 [M142A] (P41145 whole entry M142A): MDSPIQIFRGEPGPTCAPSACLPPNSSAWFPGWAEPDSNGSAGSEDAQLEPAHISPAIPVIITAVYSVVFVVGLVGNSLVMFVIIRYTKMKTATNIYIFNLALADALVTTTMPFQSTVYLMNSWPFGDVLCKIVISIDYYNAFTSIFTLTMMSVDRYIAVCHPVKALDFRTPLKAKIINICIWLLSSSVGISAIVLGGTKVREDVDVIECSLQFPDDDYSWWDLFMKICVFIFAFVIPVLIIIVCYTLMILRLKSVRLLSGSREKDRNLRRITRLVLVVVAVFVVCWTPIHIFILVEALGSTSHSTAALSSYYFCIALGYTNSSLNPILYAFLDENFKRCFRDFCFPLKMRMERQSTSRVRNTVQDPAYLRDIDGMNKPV
# T1 sequence (P41145 whole entry): as the sequence (P41145 whole entry M142A) above, with A142M counted along it
SMILES,inhibition [1] [%],pKi [2],also measured
O=C(NC[C@@H](c1ccco1)N1CCCC1)c1cc2ccccc2o1,64,6.02,Ki [2]: 912 nM
Cc1ccc(C(CNC(=O)c2oc3ccccc3c2C)N2CCCC2)o1 (centres undefined),69.1,6.42,inhibition [3]: Active; Ki [2]: 363 nM; inhibition [4]: 40 to 60%
Cc1ccc(C(CNC(=O)c2oc3ccc(F)cc3c2C)N2CCCC2)o1 (centres undefined),75.8,6.18,inhibition [3]: Active; Ki [2]: 646 nM; inhibition [4]: 40 to 60%
Oc1ccc(CCC2CCCCN2Cc2ccc(Cl)o2)cc1 (centres undefined),95.3,6.30,
CCN(Cc1csc(C)n1)C(C)c1cccc(O)c1 (centres undefined),74,6.20,Ki [2]: 562 nM; Ratio Ki [5]: > 10; Ratio Ki [6]: > 10
Oc1cccc(CNCc2cc3ccccc3[nH]2)c1,82.4,6.15,Ki [2]: 676 nM
NC(=O)c1cc(S(=O)(=O)NC2CCN(Cc3ccccc3)CC2)cs1,47.3,5.01,
CSc1ccc(CN(CCO)Cc2ccc(-c3ccn[nH]3)s2)cc1,53,5.52,
COc1ccc2oc(C(=O)NCC(c3ccco3)N3CCCC3)c(C)c2c1 (centres undefined),74,6.14,
NC1CCc2cc(O)ccc2C1 (centres undefined),48.6,5.08,
COc1ccc(CNCC(O)c2cccc(O)c2)cc1Br (centres undefined),98.2,6.64,Ratio Ki [7]: 10; Ratio Ki [5]: > 10; Ratio Ki [6]: > 10
Cc1nc(O)cc(C2CCN(Cc3ccc(C4CCCC4)s3)CC2)n1,73.7,5.09,
CC(CCc1ccc(O)cc1)NCCc1ccccc1 (centres undefined),70.2,5.18,
Oc1cccc(C(O)CNCc2ccc(Cl)cc2Cl)c1 (centres undefined),97.9,7.05,Ratio Ki [7]: 10; Ki [2]: 83.2 nM; Ratio Ki [5]: > 10; Ratio Ki [6]: > 10; pIC50 [8]: 5.96; pKi [8]: 6.64; inhibition [8]: Dose-dependent effect; Kb [9]: 170 nM; inhibition ([10]; HEK-293T): Dose-dependent effect; Kb ([10]; read-out: pA2 (converted)): 166 nM
Cc1cc(S(=O)(=O)NCC(=O)NC2CCC2NC(C)C)ccc1F (centres undefined),49.1,5.21,
Oc1cccc(C(O)CNCc2c(Cl)cccc2Cl)c1 (centres undefined),80.1,5.59,
Cc1ncsc1CN1CCCCC1CCc1cccc(O)c1 (centres undefined),96.9,6.46,
Cc1cc2oc(C(=O)NCC(c3ccco3)N3CCCC3)c(C)c2cc1C (centres undefined),77.5,5.96,
CN(Cc1ccccc1NC(=O)NCc1ccoc1)C1CCCCC1,76.5,5.64,
Cc1ccc(-c2ccccc2CN2CC3CNCC3C2)o1 (centres undefined),60.7,5.52,
Cc1c(C(=O)NCC(c2ccco2)N2CCCC2)oc2ccc(Cl)cc12 (centres undefined),86.5,6.28,inhibition [3]: Active; inhibition [4]: 40 to 60%
COC(=O)[C@@H]1C[C@H](OC(C)=O)C(=O)[C@H]2[C@@]1(C)CC[C@H]1C(=O)O[C@H](c3ccoc3)C[C@]21C,,,Ratio Ki [7]: 10
Cc1cccc(C(O)CNC(C)Cn2cc(Br)cn2)c1 (centres undefined),49.8,5.19,
c1ccc(CN2CCC(Nc3nc4ccccc4o3)C2)cc1 (centres undefined),77.5,5.59,inhibition [4]: 40 to 60%
